Source: PubChem BioAssay
The list is not random: actives were taken first. Their share in the collection is about 9.3%.
PostGolgi yeast = phenotypic screen on post-Golgi transport, primary screen; post-Golgi transport phenotypic cell assay; AID 739, 2007; inhibition, % at 10 µM; 98,000 tested, 0.9% active;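 note: yeast cells grown in 1536-well plates; yeast grown about 18 h at 30C before absorbance read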
tolC growth inh = growth inhibitors of E. coli tolC mutant, primary screen, strain BW25113 ΔtolC::kan, 384-well | AID 573, 2007 | growth inhibition, % at 10 µM (by protocol) | 65,000 tested, 2.2% active | OD615;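 active = growth inhibition at or above a cutoff equal to the mean over every tested compound plus 3 SD, cut at about 60% in these data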;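 note: growth measured after 20 h incubation at 37 °C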
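signal = optical density read at 615 nm | test system = E. coli ΔtolC::kan strain BW25113 | timing = 20 h compound exposure of bacteria at 37 °C | buffer or medium = LB medium plus 50 µg/mL kanamycin | compound dosing = 10 µM final, single dose | evaluation = % inhibition of E. coli growth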
D1 mod = D1 CRE-luciferase signal change, two-sided – cell-based, HEK293 D1, dopamine EC30, D1 allosteric modulator project, primary screen; dopamine EC30 potentiation; actives deviate in either direction; 58,000 tested, 5.9% active; D(1A) dopamine receptor (Homo sapiens), P21728; B-score at 10 µM; AID 641, 2007;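 active = luminescence count or its row- and column-corrected plate score outside the 99.7% band of the plate's sample wells, on either side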
Target sequence (P21728 whole entry, looked up): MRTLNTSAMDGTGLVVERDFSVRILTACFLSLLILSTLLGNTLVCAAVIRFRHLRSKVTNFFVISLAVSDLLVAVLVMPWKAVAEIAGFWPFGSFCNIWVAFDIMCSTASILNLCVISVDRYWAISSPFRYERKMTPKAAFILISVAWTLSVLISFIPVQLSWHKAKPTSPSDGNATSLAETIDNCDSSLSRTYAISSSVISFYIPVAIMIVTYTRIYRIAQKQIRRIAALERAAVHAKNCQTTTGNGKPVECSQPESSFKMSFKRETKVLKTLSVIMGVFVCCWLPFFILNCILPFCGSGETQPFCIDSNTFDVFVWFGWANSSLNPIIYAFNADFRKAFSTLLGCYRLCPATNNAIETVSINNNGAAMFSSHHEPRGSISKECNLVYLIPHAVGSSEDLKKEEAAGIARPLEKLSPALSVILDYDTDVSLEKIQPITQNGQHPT
DAT uptake mod = changed hDAT dopamine uptake under cocaine IC80, either direction, primary screen, cocaine antagonist project, cell-based, LLC-PK1 hDAT, [14C]-dopamine uptake, MLSMR | 110,000 tested, 1.3% active | B-score at 10 µM | Sodium-dependent dopamine transporter (Homo sapiens), Q01959 | LLC-PK1 hDAT cells, [14C]-dopamine uptake with cocaine IC80; actives deviate in either direction | AID 449768, 2010;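 active = Z score or B-score, a plate-position-corrected score, falls beyond the plate's 99.7% confidence bounds, in either direction; inactive = both scores lie inside the 99.7% bounds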;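 note: scored against the spread of the other compound wells on the same plate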
PostGolgi ctrl = growth inhibition of yeast control strain, primary screen, counter-screen for post-Golgi transport modulator project; efflux-deficient yeast background strain, growth absorbance A615, 16 h; AID 738, 2007; 98,000 tested, 5% active; inhibition, % at 10 µM
Ecoli WT expand = growth inhibitors of wild-type E. coli, primary screen, strain BW25113, expanded library, OD600. OD600 absorbance. growth inhibition, % at 100 µM. 98,000 tested, 0.15% active. AID 710, 2007;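 active = growth inhibition above about 50% at one test dose, limit read from the data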;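 note: growth measured after 20 h incubation at 37 °C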
* = called active by the depositor; · = no result given. Cut-off read from the data, not from the text of the source, unless noted: active = inhibition above about 30%; inactive = the rest.

SMILES | PostGolgi yeast | tolC growth inh | D1 mod | DAT uptake mod | PostGolgi ctrl | Ecoli WT expand
CP(=O)(O)CCCN | -7 | -13 | -0.048 | 0.0038 | 2 | 2
O=C(Nc1cccc(C(F)(F)F)c1)c1cccn(Cc2ccc3c(c2)OC(F)(F)O3)c1=O | 8 | · | · | -0.12 | 32* | -19
Cc1cccc(-n2c(O)c(C=NCc3cccnc3)c(=O)[nH]c2=O)c1C | 3 | -10 | -0.73 | -0.51 | -6 | 3
CS(=O)(=O)Nc1ccc(Cc2noc(-c3ccc4[nH]cc(CCN)c4c3)n2)cc1 | · | · | · | 1.5 | · | ·
O=C1CN=C(c2ccccc2)c2ccccc2N1Cc1ccc(C(F)(F)F)cc1 | 3 | · | · | -2 | 42* | 2
O=C(Cn1ncc2c3ccccc3n(Cc3ccccc3)c2c1=O)N1CCC2(CC1)OCCO2 | -9 | 11 | 0.3 | 1.1 | 5 | -2
COC[C@]12CN(C)C3C4[C@H](OC)[C@H]1C3([C@@H](OC)C[C@H]2O)[C@@H]1C[C@@]2(O)[C@H](OC(=O)c3ccccc3)[C@@H]1[C@]4(OC(C)=O)[C@@H](O)[C@@H]2OC | · | · | · | 0.2 | · | ·
Nc1ccccc1C(=O)OCCOc1ccccc1 | 3 | 6 | -4.4* | -0.26 | 6 | 14
C=CCNC(=O)c1c(N)n(Cc2ccco2)c2nc3ccccc3nc12 | 3 | · | · | -0.16 | 13 | -15
CCOC(=O)CC1=C(C(=O)OCC)C2(C(=O)N1CC(=O)OC)C(C#N)=C(N)Oc1ccccc12 (configuration not stated) | -7 | · | · | 0.89 | 11 | 5
CCC(C)NC(=O)c1c(N)n(CC2CCCO2)c2nc3ccccc3nc12 (configuration not stated) | 0 | 4 | 1.4 | 1.8 | 56* | -16
CC(=O)Nc1ccc(OC(=O)c2ccccc2N)cc1 | 0 | 0 | -0.35 | 0.51 | 9 | 6
COc1ccc(-n2c(O)c(C(C)=NCc3ccco3)c(=O)[nH]c2=O)cc1 | -4 | -10 | 0.0012 | -2.1 | 38* | -1
Cc1ccc(NP(=O)(Oc2ccccc2F)Oc2ccccc2F)cc1 | 14 | · | · | 0.22 | 36* | -9
O=C(Nc1ccccc1OC(=O)N1CCCCC1)N1CCCCC1 | 8 | -11 | -0.34 | -1.6 | 17 | -1
CCCCn1c(O)c(C=NCCCN(CC)CC)c(=O)[nH]c1=O | 5 | -24 | -0.77 | -0.021 | 46* | 0
CCCCn1c(N)c(C(=O)NCCN2CCOCC2)c2nc3ccccc3nc21 | 2 | 12 | · | 2.1 | 8 | 10
Cc1cccc(C)c1NC(=O)c1cccn(Cc2ccc3c(c2)OC(F)(F)O3)c1=O | -11 | · | · | 0.25 | 75* | -5
COC1C(OC(=O)c2ccc(C)[nH]2)C(O)C(Oc2ccc3c(O)c(NC(=O)c4ccc(O)c(CC=C(C)C)c4)c(=O)oc3c2Cl)OC1(C)C (configuration not stated) | · | · | · | 0.72 | · | ·
O=C(/C=C/c1ccccc1)NCCc1cnc[nH]1 | · | · | · | -0.25 | · | ·
CCc1c(C)nc(N)nc1N1N=C1SCC(N)=O | -6 | · | · | 0.12 | -3 | 7
O=C(Cn1ncc2c3ccccc3n(Cc3ccccc3F)c2c1=O)N1CCC2(CC1)OCCO2 | 55* | 14 | 1.9 | 1.4 | 10 | -6
CC(C)CCNC(=O)c1c(N)n(CC2CCCO2)c2nc3ccccc3nc12 (configuration not stated) | -2 | · | · | 1 | 57* | -10
Nc1c(C(=O)NCCN2CCOCC2)c2nc3ccccc3nc2n1Cc1ccco1 | -10 | 12 | -0.37 | 1.5 | 12 | 11
Cn1c2ccccc2c2c(C(=O)N3CCC4(CC3)OCCO4)cn(C3CCCC3)c(=O)c21 | 33* | -12 | -0.013 | 0.93 | 4 | 11
SMILES | PostGolgi yeast | tolC growth inh | D1 mod | DAT uptake mod | PostGolgi ctrl | Ecoli WT expand
CCOc1ccc(-n2c(O)c(C=NCCN(CC)CC)c(=O)[nH]c2=O)cc1 | -1 | -14 | 0.28 | 1 | 36* | 0
CC(C)COc1ccc(C2(C#N)CC[N+](C)(C)CC2)cc1 | -4 | · | · | -0.011 | -1 | 5
CC1(C)CC[C@]2(C)CC[C@]3(C)C4C[C@@H]5OO[C@@]6(O5)C(CCCC6(C)C)[C@]4(C)CC[C@@]3(C)C2C1 (some centres not stated) | · | · | · | 0.67 | · | ·
CCOC(=O)c1cncn1[C@H](C)c1ccccc1 | · | · | · | -0.12 | · | ·
CN1C(=O)CN=C(c2ccc(Cl)cc2)c2cc(Cl)ccc21 | · | 4 | 1.2 | -0.054 | · | ·
CCOc1cc2[nH]c(=S)n(CCCC(=O)N3CCC4(CC3)OCCO4)c(=O)c2cc1OCC | 6 | 10 | 0.85 | 0.92 | 39* | 4
Cc1ccnc(-n2c(-c3ccccc3)nc3ccccc3c2=O)c1 | 0 | · | · | 0.025 | 34* | -2
COC(=O)C1=C(c2ccccc2)C[C@@H]2CC[C@H]1N2C(=O)NC1CCCCC1 | · | · | · | 0.38 | · | ·
Cn1ncnc2c(=O)n(C)c(=O)nc1-2 | · | 25 | -6.5* | -1.2 | · | ·
Cn1c(O)c(C=NCCOc2ccc(Cl)cc2)c(=O)n(C)c1=O | -2 | 5 | 2.5 | 2 | -4 | -1
CC/C(=C\C=C\[C@@H]1C=C[C@@H]2CCC[C@H]2[C@@H]1C(=O)c1ccc[nH]1)[C@@H]1O[C@@H]([C@@H](C)C(=O)O)CC[C@@H]1C | · | · | · | -4* | · | ·
COc1ccc(CCNC(=O)c2c(N)n(CCN3CCOCC3)c3nc4ccccc4nc23)cc1 | -3 | 50 | 0.98 | 1.9 | 35* | -9
Cn1c(O)c(C=NCCN2CCN(C(=O)c3ccccc3)CC2)c(=O)n(C)c1=O | 6 | -12 | -7.4* | -0.74 | 10 | 2
CC1(C)CC(n2[nH]c(=O)c3c2NC(=O)CSC3c2ccc(F)cc2)CCO1 (configuration not stated) | -6 | 3 | -0.98 | 0.32 | 1 | -5
Cc1ccc2c(c1)CC1(CN2C)C(=O)NC(=O)N(CCc2ccccc2)C1=O (configuration not stated) | 9 | · | · | 0.21 | 37* | -3
COCCn1cc(C(=O)N2CCC3(CC2)OCCO3)c2c3ccccc3n(C)c2c1=O | -3 | -16 | 0.015 | -0.4 | 1 | -2
COCCNC(=O)c1c(N)n(Cc2ccco2)c2nc3ccccc3nc12 | -1 | · | · | 2 | 51* | -25
Cc1ccnc(-n2c(C)nc3ccccc3c2=O)c1 | 2 | 5 | -0.43 | 0.47 | 5 | -21
Nc1c(C(=O)NCCc2ccccc2)c2nc3ccccc3nc2n1CCN1CCOCC1 | 50* | 90* | 0.38 | 0.15 | 40* | -23
COC(=O)C1C2c3ccccc3OC1(C)N=c1s/c(=C/c3cn(C)nc3C)c(=O)n12 (configuration not stated) | -5 | -3 | -4.2* | 0.47 | 15 | -5
CCOC(=O)CCN=Cc1c(O)n(-c2ccc(Br)cc2)c(=O)[nH]c1=O | 1 | -4 | 0.51 | -0.51 | 19 | 4
